# Results gathered from unrelated publications.
# Protocols differ between the studies behind these lines.
# Target: Platelet-derived growth factor receptor alpha (PDGFRA, Homo sapiens, UniProt P16234)
SMILES,assay,setting,remaining binding
Cc1cnn2ncc(-c3ccnc(N(C)C)n3)c2c1,binding,1 µM,97%
COc1cc(-c2cn(C3CCc4ccccc4N(CC(F)(F)F)C3=O)nn2)ccc1-n1ccc(C)n1 (centres unmarked),"cell-free assay, competition with immobilised ligand",1 µM,88%
COc1cnc(Nc2cccc(S(N)(=O)=O)c2)nc1N1CCN(c2ccccc2)CC1,"binding, competition with immobilised ligand",1 µM,85%
F[C@@H]1CCN(c2nccc(-c3cnn4ncccc34)n2)C1,binding,1 µM,100%
O=C(NCC1CCOCC1)c1n[nH]cc1NC(=O)c1c(F)cccc1F,"binding, competition with immobilised ligand",1 µM,84%
C=CC(=O)N1CCC(C(=O)NCC(=O)N2CCN(c3nc(-c4cnc(N)nc4C(F)F)nc(N4CCOCC4)n3)CC2)CC1,"binding, competition with immobilised ligand",1 µM,91%
CC1CCCN1c1nccc(-c2cnn3ncccc23)n1 (centres unmarked),binding,1 µM,94%
O=C(c1ccc(Nc2ncc(Cl)c(-c3cc4ccccc4s3)n2)cc1)N1CCC(N2CCCC2)CC1,"binding, competition with immobilised ligand",1 µM,35%
CC1=C(C#N)C(c2ccc3c(c2)c(NC(=O)c2ccccc2C)nn3C)C(C#N)=C(C)N1,"cell-free assay, competition with immobilised ligand",1 µM,86%
N#Cc1ccccc1CSc1nnc2c(n1)[nH]c1ccccc12,"binding, competition with immobilised ligand",10 µM,94%
O=C(NCCCN1CCOCC1)c1ccc(Nc2nccc(-c3cc4ccccc4s3)n2)cc1,"binding, competition with immobilised ligand",1 µM,64%
N[C@H]1CCN(c2nccc(-c3cnn4ncccc34)n2)C1,binding,1 µM,90%
CSc1cccnc1N1CCN(Cc2nc3ccccc3[nH]2)CC1,"cell-free assay, competition with immobilised ligand",1 µM,89%
C[C@@H]1CN(c2ccc3ncc(-c4ccc5[nH]nc(C6CC6)c5c4)n3n2)C[C@H](C)O1,"binding, competition with immobilised ligand",0.5 µM,76%
Cc1cnc(Nc2ccc(C(=O)N3CCC(N4CCCC4)CC3)cc2)nc1-c1cc2ccccc2s1,"binding, competition with immobilised ligand",1 µM,14%
C[C@H]1CCN(c2nccc(-c3cnn4ncccc34)n2)C1,binding,1 µM,83%
Nc1ncc2c(n1)-c1c([nH]c3ccc(C#CC4CC4)cc13)CCCC2,"binding, competition with immobilised ligand",1 µM,76%
COc1ccc2c(O[C@@H]3C[C@H]4C(=O)N[C@]5(C(=O)O)CC5/C=C\CCCCC[C@H](NC(=O)OC5CCCC5)C(=O)N4C3)cc(-c3csc(NC(=O)C(C)C)n3)nc2c1C (some centres unmarked),"cell-free assay, competition with immobilised ligand",1 µM,84%
COc1cnc(Nc2cccc(S(N)(=O)=O)c2)nc1N1CCN(c2ccccc2)C(=O)C1,"binding, competition with immobilised ligand",1 µM,82%
COc1cccc(CNC(=O)c2nc3scc(COCc4ccc(C(=O)O)cc4)c3c(=O)[nH]2)c1,"cell-free assay, competition with immobilised ligand",1 µM,56.3%
C[C@@H](c1ccc(-n2cnc3c(N)ncnc32)cc1)N1CCc2nn(C)c(Cc3ccccc3)c2C1=O,"binding, competition with immobilised ligand",0.1 µM,20%
COCCOc1nc(-c2ccc(Cl)nc2)nc2c1CN(C(=O)c1ncn3ccccc13)CC2,"cell-free assay, competition with immobilised ligand",0.1 µM,100%
CC(C)(C)c1ccc(-c2nc(CBr)nn2-c2cccc(O)c2)cc1,"cell-free assay, competition with immobilised ligand",10 µM,83%
FC(F)(F)Oc1cccc(-c2cnc3ccc(-c4ccncc4)nn23)c1,"cell-free assay, competition with immobilised ligand",5 µM,22%
COc1ccc2c(c1)O[C@@H](c1ccc(OC)c(OC)c1)C[C@H]2NC(=O)C1(c2ccc3c(c2)OC(F)(F)O3)CC1,"cell-free assay, competition with immobilised ligand",1 µM,78%
CN(C)c1ncc(F)c(-c2cnn3ncccc23)n1,binding,1 µM,67%
